Source: PubChem BioAssay
SENP1 FRET inh: inhibitors of human SENP1 SUMO protease catalytic domain | Q9P0U3 | recombinant SENP1 catalytic domain, CyPet-SUMO1-YPet FRET cleavage | inhibition, % at 10 µM | 0.21% of 360,000 active | AID 624204;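 active = inhibition at least 30% at 10 µM, raw YFP signal under a set limit, fluorescence ratio 0.5 to 1.5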
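Test system: recombinant human SENP1 catalytic domain, His6-tagged / Medium: pH 8 Tris buffer with EDTA, NaCl, BME, BSA, NP40, catalase / Also added: SUMO1 FRET substrate flanked by Cypet and Ypet, 25 nM / Times: 50 min reaction at room temperature / Signal: FRET, CFP and YFP emission / Control set: no-enzyme low control and enzyme-plus-DMSO high control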
SENP6 inh: blocks the human protease SENP6 | Q9GZR1 | Recombinant SENP6 catalytic domain, aminoluciferin luminescence | inhibition, % at 10 µM | 1.8% of 330,000 active | AID 2599;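 active = inhibition above about 50% at the single tested dose, limit read from the data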
SENP8 block-1: SENP8 (human) protease inhibition; recombinant SENP8, Nedd8 substrate fluorescence; inhibition, % at 20 µM; AID 602440; Q96LD8; 0.64% of 360,000 active; in the data active = inhibition mostly above about 40%, no sharp cut-off; inactive = mostly below about 27%
SENP7 inh: SENP7 protease inhibition; AID 434973; 1.5% of 330,000 active; inhibition, % at 5 µM; recombinant SENP7, Z-RLRGG-aminoluciferin luminescence, 40 min; Q9BQF6;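 active = inhibition above about 50% at the single test dose, limit read from the data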
Target sequence (Q9BQF6 706-1050 limits assumed): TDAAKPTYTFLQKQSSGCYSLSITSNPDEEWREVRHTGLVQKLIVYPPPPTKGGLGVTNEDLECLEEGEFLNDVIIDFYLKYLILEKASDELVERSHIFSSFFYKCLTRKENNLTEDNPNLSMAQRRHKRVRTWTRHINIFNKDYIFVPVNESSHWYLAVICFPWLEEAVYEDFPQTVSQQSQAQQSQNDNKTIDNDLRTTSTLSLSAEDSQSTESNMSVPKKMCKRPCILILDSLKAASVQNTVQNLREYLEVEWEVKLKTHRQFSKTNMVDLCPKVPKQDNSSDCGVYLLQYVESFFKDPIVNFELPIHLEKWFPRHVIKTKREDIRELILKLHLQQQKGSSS
SENP8 block-2: blocks the human protease SENP8. Q96LD8. purified SENP8, Z-RLRGG-aminoluciferin cleavage, luminescence. inhibition, % at 10 µM. 1.2% of 330,000 active; in the data active = inhibition above about 50%
SENP8 confirm: confirmation of human SENP8 protease inhibitors; inhibition, % at 12.5 µM; Recombinant SENP8, Z-RLRGG-aminoluciferin luminescence, 60 min; 40% of 6,200 active; shares compounds with SENP7 inh; AID 488912;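 active = mean inhibition across replicates above about 50%, limit read from the data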
SENP6 conf: confirmation of human SENP6 protease inhibitors; shares compounds with SENP7 inh; recombinant SENP6, Z-RLRGG-aminoluciferin luminescence; inhibition, % at 12.5 µM; 58% of 6,200 active; AID 488915
SENP7 conf: confirmation of human SENP7 protease inhibitors; inhibition, % at 12.5 µM; recombinant SENP7, Z-RLRGG-aminoluciferin luminescence, 40 min; shares compounds with SENP7 inh; 69% of 6,200 active
Casp3 SENP sel: inhibits human caspase-3 in SENP selectivity test; shares compounds with SENP7 inh; purified caspase-3, Z-DEVD-aminoluciferin luminescence, 60 min; inhibition, % at 12.5 µM; 60% of 6,200 active;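 active = mean inhibition above about 50%, limit read from the data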
Target sequence (P42574 28-227 limits assumed): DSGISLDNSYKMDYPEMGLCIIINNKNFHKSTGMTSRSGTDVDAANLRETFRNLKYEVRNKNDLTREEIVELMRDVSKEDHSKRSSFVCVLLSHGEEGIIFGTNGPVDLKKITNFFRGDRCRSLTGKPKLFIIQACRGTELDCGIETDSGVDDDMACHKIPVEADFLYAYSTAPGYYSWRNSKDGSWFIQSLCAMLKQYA
SENP luc ctr: luminescence interference (SENP counter-screen) | shares compounds with SENP7 inh | Pre-incubated SENP8/Z-RLRGG-aminoluciferin, luciferase luminescence interference | inhibition, % at 12.5 µM | 39% of 6,200 active | AID 488919;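 active = mean inhibition above about 50% when retested at one dose, limit read from the data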
Each line names hits and unclear results; the compound was inactive in the other large screens (follow-up assays come after a bar, where shown). An excerpt weighted towards active compounds, which were near 2.5% of everything screened.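 Rule for the calls, unless noted: active = mean inhibition above about 50% in the one-dose retest (limit read from the data); inactive = the rest.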

COC(=O)c1scc(C)c1NS(=O)(=O)c1ccc(NC(C)=O)cc1	none
COc1cccc2cc(-c3nc4ccccc4[nH]3)c(=O)oc12	SENP7 inh 59 | SENP8 confirm inactive | SENP6 conf inactive | SENP7 conf inactive | Casp3 SENP sel inactive | SENP luc ctr inactive
O=C(Nc1ccc2c(c1)OCO2)Nc1ccc(F)cc1F	SENP6 inh 90.0, SENP7 inh 90.1, SENP8 block-2 72.9 | SENP8 confirm 76.5 | SENP6 conf 76.1 | SENP7 conf 97.8 | Casp3 SENP sel 88.7 | SENP luc ctr 85.8
O=c1oc(Nc2ccccc2F)nc2ccccc12	SENP6 inh 76.2, SENP8 block-2 54.2 | SENP8 confirm inactive | SENP6 conf 98.8 | SENP7 conf 103.2 | Casp3 SENP sel 99.3 | SENP luc ctr 98.0
Cc1cn([C@H]2C[C@H](O)[C@@H](/C=C/C(=O)NCCN3CCCCC3)O2)c(=O)[nH]c1=O	none (no result: SENP6 inh, SENP7 inh, SENP8 block-2)
CCS(=O)(=O)c1ccc2oc(Nc3ccccc3Cl)nc2c1	SENP6 inh 95, SENP7 inh 92, SENP8 block-2 91 | SENP8 confirm 74 | SENP6 conf 92 | SENP7 conf 99 | Casp3 SENP sel 94 | SENP luc ctr inactive
C=CCn1c(=O)/c(=C/c2ccc(Cl)cc2)s/c1=C(\C#N)c1nnc2n1CCCCC2	none (no result: SENP6 inh, SENP7 inh, SENP8 block-2)
O=C(C#Cc1ccccc1)Nc1cccc(F)c1	SENP6 inh 81, SENP7 inh 84, SENP8 block-2 71 | SENP8 confirm 85 | SENP6 conf 83 | SENP7 conf 93 | Casp3 SENP sel 67 | SENP luc ctr 75
COc1cccc2sc3cc(C#CC4(O)CCCCC4)ccc3c(=O)c12	none
CCCc1cc(C(=O)N2CCN(c3ccc(C(F)(F)F)cn3)CC2)sc1C	none
Cc1ccc2nc(-c3ccc(F)cc3)c(CC3CCCCC3)n2c1	none (no result: SENP6 inh, SENP7 inh, SENP8 block-2)
COc1ccc(-n2c3nc4ccccc4nc3c3c(=N)oc(C)nc32)cc1	SENP6 inh 90, SENP7 inh 75, SENP8 block-2 63 | SENP8 confirm inactive | SENP6 conf inactive | SENP7 conf inactive | Casp3 SENP sel inactive | SENP luc ctr inactive
COCC(C)NC(=O)c1noc2c1CCc1cc(OC)ccc1-2 (stereo not drawn)	SENP6 inh 53, SENP7 inh 52 | SENP8 confirm inactive | SENP6 conf inactive | SENP7 conf 74 | Casp3 SENP sel 73 | SENP luc ctr 60
O=C(O)COCc1nc2ccccc2s1	none
O=C(Nc1ccc(S(=O)(=O)O)cc1)c1ccc2c(c1)S(=O)(=O)c1ccccc1C2=O	none
Cc1nc2cc(NC(=O)Nc3cccc4ccccc34)ccc2n1C	SENP7 inh 80 | SENP8 confirm inactive | SENP6 conf inactive | SENP7 conf 74 | Casp3 SENP sel 71 | SENP luc ctr inactive
CCOC(=O)C(C)(C)Oc1cccc2c1S(=O)(=O)c1ccccc1-2	none
C/C(=N\Nc1nc(-c2ccccc2O)nc2ccccc12)c1ccccc1	none
CCC(=O)Nc1c(C#N)c2nc3ccccc3nc2n1C1CCCCC1	none
Cc1nc(NC(=O)c2cccc(Cl)c2)sc1C(=O)N1CCCCC1	SENP6 inh 72, SENP7 inh 68, SENP8 block-2 57 | SENP8 confirm inactive | SENP6 conf inactive | SENP7 conf inactive | Casp3 SENP sel inactive | SENP luc ctr inactive
CN1CCN(C(=O)/C=C/c2ccc(C#N)cc2)CC1	none
Nc1ccc2nn(-c3ccc(F)cc3)nc2c1	SENP6 inh 88.4, SENP7 inh 56.7, SENP8 block-2 83.9 | SENP8 confirm 61.3 | SENP6 conf 75.6 | SENP7 conf 93.6 | Casp3 SENP sel 71.8 | SENP luc ctr inactive
Cc1cc2nn(-c3ccc(Cl)cc3)nc2cc1N	none
COc1ccc(C(=O)OCC(=O)NCCc2ccc(F)cc2)cc1S(=O)(=O)N1CCOCC1	none
COC(=O)c1ccc(/C=N/Nc2nc(-c3ccccc3)cs2)cc1	none
O=C(/C=C/c1ccc(O)c(O)c1)c1ccccc1O	SENP7 inh 96.7, SENP8 block-2 96.8 | SENP8 confirm inactive | SENP6 conf 100.7 | SENP7 conf 103.1 | Casp3 SENP sel 95.2 | SENP luc ctr 98.8
COc1cccc(NC(=O)Nc2ccccc2SC)c1	SENP8 block-2 51.3 | SENP8 confirm 78.3 | SENP6 conf 71.7 | SENP7 conf 91.0 | Casp3 SENP sel 70.9 | SENP luc ctr 71.8
O=C(CSc1nc2ccccc2[nH]1)c1ccccc1F	SENP6 inh 56.9 | SENP8 confirm 50.8 | SENP6 conf inactive | SENP7 conf 81.3 | Casp3 SENP sel 63.3 | SENP luc ctr 61.8
CCOc1cc2c(C#N)c(N(CC)CC)nc(N)c2c(N)n1	SENP6 inh 72 | SENP8 confirm inactive | SENP6 conf inactive | SENP7 conf inactive | Casp3 SENP sel inactive | SENP luc ctr inactive
CCc1ccc2oc(-c3cc(N=Cc4cccc(OC)c4O)ccc3O)nc2c1	SENP6 inh 85.7, SENP7 inh 89.1, SENP8 block-2 92.3 (no result: SENP1 FRET inh, SENP8 block-1) | SENP8 confirm 83.7 | SENP6 conf 84.0 | SENP7 conf 86.6 | Casp3 SENP sel 76.1 | SENP luc ctr inactive
Cn1sc(NC(=O)c2ccc(Cl)cc2)nc1=O	SENP7 inh 81, SENP8 block-2 67 | SENP8 confirm inactive | SENP6 conf inactive | SENP7 conf 69 | Casp3 SENP sel 53 | SENP luc ctr 52
CC(=O)c1ccc(OCCCC(=O)NCc2nnc3ccccn23)cc1	none
O=C(O)CSc1cc(NS(=O)(=O)c2cccc([N+](=O)[O-])c2)c2ccccc2c1O	none (no result: SENP6 inh, SENP7 inh, SENP8 block-2)
Cc1ccc(-c2nnc3sc(-c4ccncc4)nn23)cc1	SENP7 inh 57 | SENP8 confirm inactive | SENP6 conf inactive | SENP7 conf inactive | Casp3 SENP sel inactive | SENP luc ctr inactive
COc1ccc(-c2cc(C(F)(F)F)c3c(N)c(C(=O)NCCSC)sc3n2)cc1	none
O=c1c2ccccc2nnn1COc1cccc(Cl)c1	SENP6 inh 57.5 | SENP8 confirm inactive | SENP6 conf 57.9 | SENP7 conf inactive | Casp3 SENP sel inactive | SENP luc ctr inactive
Cc1ccc(C(=O)NCCNS(=O)(=O)c2ccccc2[N+](=O)[O-])cc1	none
Cc1ccc(S(=O)(=O)N2[C@H](CC(=O)c3ccc(F)cc3)OC[C@@H]2C)cc1	none (no result: SENP6 inh, SENP7 inh, SENP8 block-2)
COc1cc2c(C#N)c(N3CCCCC3)nc(N)c2c(N)n1	SENP6 inh 65.7, SENP8 block-2 62.1 | SENP8 confirm inactive | SENP6 conf inactive | SENP7 conf inactive | Casp3 SENP sel inactive | SENP luc ctr inactive
